According to paper PMC3953455 (Molecular pharmaceutics, 2013):

Columns and labels:
human UGT1A1 [1] = target: T1, human UGT1A1 (Homo sapiens, UniProt P22309); test: Glucuronidation kinetics with expressed human UGT1A1 Supersomes; assay type: in vitro ADME
T1 sequence (P22309 26-533): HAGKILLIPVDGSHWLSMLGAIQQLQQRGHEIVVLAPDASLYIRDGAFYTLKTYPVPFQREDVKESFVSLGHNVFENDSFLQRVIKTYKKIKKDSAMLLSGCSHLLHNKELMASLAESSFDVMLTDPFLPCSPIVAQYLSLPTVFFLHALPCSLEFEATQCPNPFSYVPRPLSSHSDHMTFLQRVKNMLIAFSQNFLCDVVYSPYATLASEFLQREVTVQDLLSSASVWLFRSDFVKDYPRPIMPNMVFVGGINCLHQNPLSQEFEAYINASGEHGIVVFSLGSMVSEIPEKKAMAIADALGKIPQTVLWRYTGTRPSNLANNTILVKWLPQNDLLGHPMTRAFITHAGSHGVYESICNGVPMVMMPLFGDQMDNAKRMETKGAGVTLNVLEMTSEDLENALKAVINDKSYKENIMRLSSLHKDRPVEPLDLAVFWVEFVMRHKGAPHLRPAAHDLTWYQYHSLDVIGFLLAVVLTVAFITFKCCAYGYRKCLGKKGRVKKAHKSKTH
Summary of the method: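 Recombinant human UGT1A1 Supersomes (26.5~53.0 µg protein/mL final) with MgCl2 0.88 mM, saccharolactone 4.4 mM, alamethicin 0.022 mg/mL and UDPGA 3.5 mM (added last) in 50 mM potassium phosphate, pH 7.4. Test compound at 0–10 µM final. Incubated 37°C for 15~120 min, then stopped with acetonitrile/acetic acid. Glucuronide quantified by UPLC in triplicate. Rates were fitted to Michaelis-Menten, substrate-inhibition or Hill equations with 1/y weighting.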

human UGT1A1 [2] = target: T1, human UGT1A1; test: Mutual glucuronidation inhibition; assay type: biochemical; details: for Ki: mixed-type inhibition; for type of inhibition of UGT1A1-mediated glucuronidation: best fit by R2 and AIC, Lineweaver-Burk plots; for decrease of apparent Vmax of glucuronidation versus control: substrate glucuronidation in presence of increasing 3,7,4′THF, up to 5 μM; for Vmax: n=3
[3] = Ki (inhibition of 3,7,4′THF-3-O-G formation), substrate 3,7,4′THF, 3-O-glucuronidation
[4] = Ki (inhibition of 3,7,4′THF-7-O-G formation), substrate 3,7,4′THF, 7-O-glucuronidation
[5] = glucuronide formation in presence of 3,7,4′THF 0.313 μM
[6] = glucuronide formation in presence of 3,7,4′THF 0.625 μM
[7] = glucuronide formation in presence of 3,7,4′THF 1.25 μM
[8] = glucuronide formation in presence of 3,7,4′THF 5 μM
[9] = glucuronide formation, 3,7,4′THF 0 μM (absence of inhibitor)

Row | Structure (SMILES) | type of inhibition of UGT1A1-mediated glucuronidation (human UGT1A1 [2]) | Ki (human UGT1A1 [2]; [3]) [µM] | Ki (human UGT1A1 [2]; [4]) [µM] | decrease of apparent Vmax of glucuronidation versus control (human UGT1A1 [2]) [times] | Vmax (human UGT1A1 [2]; [5]) [nmol/mg/min] | Vmax (human UGT1A1 [2]; [6]) [nmol/mg/min] | Vmax (human UGT1A1 [2]; [7]) [nmol/mg/min] | Vmax (human UGT1A1 [2]; [8]) [nmol/mg/min] | Vmax (human UGT1A1 [2]; [9]) [nmol/mg/min] | also measured
1 | O=c1c(O)c(-c2ccc(O)cc2)oc2cc(O)ccc12 [3,7,4′THF, 3,7,4′-trihydroxyflavone] | mixed-type inhibition |  |  |  |  |  |  |  |  | Ki of substrate inhibition (human UGT1A1 [1]; substrate inhibition pattern of 3,7,4′THF in the absence of three MHFs): approximately 1 μM; Ki (human UGT1A1 [2]; Ki (inhibition of glucuronidation of 3HF), substrate 3HF): 0.51 ± 0.15 µM; Ki (human UGT1A1 [2]; Ki (inhibition of glucuronidation of 7HF), substrate 7HF): 1.29 ± 0.33 µM
2 | O=C(O)[C@H]1O[C@@H](Oc2ccc(-c3oc4cc(O)ccc4c(=O)c3O)cc2)[C@H](O)[C@@H](O)[C@@H]1O [3,7,4′THF-4′-O-G, 3,7,4′THF-4′-O-glucuronide] |  |  |  |  |  |  |  |  |  | detection of glucuronide in UGT1A1 reaction mixtures (human UGT1A1 [1]; 3,7,4′THF incubated with human UGT1A1): not detected
3 | O=c1c(O)c(-c2ccccc2)oc2ccccc12 [3HF, 3-Hydroxyflavone] | mixed-type inhibitors | 4.14 ± 1.24 | 9.04 ± 2.72 | ≤ 4.6 |  |  |  |  |  | 
4 | O=C(O)[C@H]1O[C@@H](Oc2c(-c3ccccc3)oc3ccccc3c2=O)[C@H](O)[C@@H](O)[C@@H]1O [3HF-O-G, 3HF-O-glucuronide] |  |  |  |  | 1.63 ± 0.07 | 1.67 ± 0.03 | 2.05 ± 0.13 | 0.44 ± 0.16 | 2.00 ± 0.05 | 
5 | O=c1cc(-c2ccc(O)cc2)oc2ccccc12 [4′HF, 4′-hydroxyflavone] | mixed-type inhibitors | 3.66 ± 0.77 | 6.22 ± 1.74 | ≤ 5.0 |  |  |  |  |  | 
6 | O=C(O)[C@H]1O[C@@H](Oc2ccc(-c3cc(=O)c4ccccc4o3)cc2)[C@H](O)[C@@H](O)[C@@H]1O [4′HF-O-G, 4′HF-O-glucuronide] |  |  |  |  | 0.63 ± 0.02 | 0.61 ± 0.02 | 0.58 ± 0.01 | 0.14 ± 0.01 | 0.68 ± 0.02 | 
7 | O=c1cc(-c2ccccc2)oc2cc(O)ccc12 [7HF, 7-hydroxyflavone] | mixed-type inhibitors | 1.77 ± 0.72 | 4.33 ± 1.6 | ≤ 2.4 |  |  |  |  |  | 
8 | O=C(O)[C@H]1O[C@@H](Oc2ccc3c(=O)cc(-c4ccccc4)oc3c2)[C@H](O)[C@@H](O)[C@@H]1O [7HF-O-G, 7HF-O-glucuronide] |  |  |  |  | 1.27 ± 0.03 | 1.16 ± 0.03 | 0.99 ± 0.07 | 0.59 ± 0.07 | 1.40 ± 0.05 | 
